Assay [1] addresses T1, Histamine H4 receptor (Homo sapiens, UniProt Q9H3N8). In words: Inhibitory activity measured by [3H]histamine binding to membranes of SK-N-MC cells expressing the human Histamine H4 receptor.
In assay [2] the target is T1, Histamine H4 receptor. In words: Inhibitory activity determined by the inhibition of cAMP- stimulated beta-galactosidase transcription in SK-N-MC cells expressing the human Histamine H4 receptor. Format: cell-based. Put shortly: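 SK-N-MC cells stably carrying human H4 receptor and a CRE-driven β-galactosidase reporter gene, grown overnight, then exposed 6 h at 37 °C to 1 μM forskolin plus ligand. Mean ± SEM, at least three independent experiments.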

The target in assay [3] is T2, Histamine H3 receptor (Homo sapiens, UniProt Q9Y5N1). In words: Inhibitory activity determined by the inhibition of cAMP- stimulated beta-galactosidase transcription in SK-N-MC cells expressing the human Histamine H3 receptor. Format: cell-based.
T2 sequence (Q9Y5N1 whole entry): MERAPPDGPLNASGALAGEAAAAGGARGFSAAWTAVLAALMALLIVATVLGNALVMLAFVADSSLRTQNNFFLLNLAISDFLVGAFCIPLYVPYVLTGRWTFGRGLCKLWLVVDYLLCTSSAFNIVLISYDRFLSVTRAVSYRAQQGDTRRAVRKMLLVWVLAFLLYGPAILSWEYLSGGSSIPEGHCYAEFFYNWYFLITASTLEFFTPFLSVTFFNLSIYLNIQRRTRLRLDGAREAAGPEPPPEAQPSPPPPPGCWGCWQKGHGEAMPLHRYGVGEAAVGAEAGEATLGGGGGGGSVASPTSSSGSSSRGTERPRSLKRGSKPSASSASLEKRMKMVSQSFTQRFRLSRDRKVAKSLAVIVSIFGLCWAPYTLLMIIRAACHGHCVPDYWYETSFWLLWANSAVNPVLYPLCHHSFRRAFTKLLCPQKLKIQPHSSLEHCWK
The target in assay [4] is T2, Histamine H3 receptor. In words: Inhibitory activity measured by [3H]- N alpha- methyl-histamine binding to membranes of SK-N-MC cells expressing the human Histamine H3 receptor. Format: cell membranes.
Assay [5] has as its target T1, Histamine H4 receptor. In words: Intrinsic activity for Histamine H4 receptor. In outline:
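SK-N-MC cells stably carrying human H4 receptor and a CRE-driven β-galactosidase reporter gene, grown overnight, then exposed 6 h at 37 °C to 1 μM forskolin plus ligand. Medium removed; cells held overnight at 4 °C in pH 8 phosphate buffer containing Triton and 4 mM ONPG; absorbance read at 405 nm. Mean ± SEM, at least three independent experiments.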

T1 sequence (Q9H3N8 whole entry): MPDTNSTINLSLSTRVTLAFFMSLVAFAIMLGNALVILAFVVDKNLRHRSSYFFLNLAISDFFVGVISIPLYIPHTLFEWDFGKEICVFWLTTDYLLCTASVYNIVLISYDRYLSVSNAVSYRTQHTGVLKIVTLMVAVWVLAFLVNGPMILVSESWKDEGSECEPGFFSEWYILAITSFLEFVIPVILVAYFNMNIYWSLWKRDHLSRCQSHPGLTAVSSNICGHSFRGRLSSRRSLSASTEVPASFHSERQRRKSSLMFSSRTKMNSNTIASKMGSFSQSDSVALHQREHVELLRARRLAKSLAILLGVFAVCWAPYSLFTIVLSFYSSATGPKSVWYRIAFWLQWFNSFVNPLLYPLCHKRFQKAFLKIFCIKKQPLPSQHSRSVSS

Consider `C(=C1CCNCC1)c1c[nH]cn1`, for which the Ki at Histamine H4 receptor [1] was 1.74 µM; at Histamine H3 receptor [4] it was 0.00589 µM. Further, the concentration for a half-maximal effect (EC50) at Histamine H4 receptor [2] is > 10 µM; at Histamine H3 receptor [3], 0.00316 µM.
On to `NCCCCc1c[nH]cn1` [IMBUTAMINE], for which the values for the EC50 at Histamine H4 receptor [2] and on Histamine H3 receptor [3] were 0.0891 µM and 0.00741 µM, respectively. On Histamine H4 receptor [5], this compound gave an Intrinsic activity of 0.96. In addition, the Ki on Histamine H3 receptor [4] is 0.00407 µM.
In the case of `c1nc(CCC2CCNCC2)c[nH]1`, the values for the Ki at Histamine H4 receptor [1] and on Histamine H3 receptor [4] were 0.372 µM and 0.02 µM, respectively. The EC50 at Histamine H4 receptor [2] was > 10 µM; at Histamine H3 receptor [3], 0.0132 µM.
As for `c1nc(CCC2CCCCN2)c[nH]1` (centres undefined), at Histamine H4 receptor [1], the Ki was 4.47 µM. For the same compound, the concentration for a half-maximal effect (EC50) on Histamine H4 receptor [2] and on Histamine H3 receptor [3] was > 10 µM each time.
Consider `NCC1CC1c1c[nH]cn1` (centres undefined), for which the Ki on Histamine H4 receptor [1] is 0.112 µM; at Histamine H3 receptor [4], 0.0355 µM. The values for the concentration giving a half-maximal response (EC50) on Histamine H4 receptor [2] and on Histamine H3 receptor [3] were 1.1 µM and 0.0195 µM, respectively. Besides, at Histamine H4 receptor [5], the Intrinsic activity came to 0.56.
In the case of `c1nc(CCCC2CCCNC2)c[nH]1` (centres undefined), on Histamine H4 receptor [1], the Ki was 0.389 µM. For the same compound, the EC50 on Histamine H4 receptor [2] is > 10 µM.
On to `c1nc(C[C@@H]2CCNC2)c[nH]1`, for which the values for the Ki at Histamine H4 receptor [1] and at Histamine H3 receptor [4] were 0.141 µM and 0.00141 µM, respectively. Besides, the figures for the EC50 at Histamine H4 receptor [2] and on Histamine H3 receptor [3] were 1.02 µM and 0.000389 µM, respectively. The Intrinsic activity at Histamine H4 receptor [5] amounted to 0.8.
On to `c1nc(CC2CCNCC2)c[nH]1` [IMMEPIP], for which the values for the EC50 on Histamine H4 receptor [2] and at Histamine H3 receptor [3] were 0.0562 µM and 0.000132 µM, respectively. The Intrinsic activity on Histamine H4 receptor [5] turned out to be 0.73. In addition, at Histamine H3 receptor [4], the Ki is 0.000479 µM.
`NCCCCCCc1cnc[nH]1`: the values for the Ki on Histamine H4 receptor [1] and on Histamine H3 receptor [4] were 0.759 µM and 0.01 µM, respectively. Besides, the values for the EC50 on Histamine H4 receptor [2] and on Histamine H3 receptor [3] were > 10 µM and 0.0331 µM, respectively.
For `C=C(c1c[nH]cn1)C1CCNCC1`, the values for the Ki at Histamine H4 receptor [1] and at Histamine H3 receptor [4] were 2.82 µM and 0.00398 µM, respectively. The results for the EC50 on Histamine H4 receptor [2] and on Histamine H3 receptor [3] were > 10 µM and 0.00234 µM, respectively.
`c1nc(CC2CCCCN2)c[nH]1` (centres undefined) showed a Ki at Histamine H4 receptor [1] of 8.91 µM. The EC50 at Histamine H4 receptor [2] is > 10 µM; on Histamine H3 receptor [3], 0.794 µM.
As for `c1nc(CC2CCCNC2)c[nH]1` (centres undefined), the Ki on Histamine H4 receptor [1] is 0.617 µM; on Histamine H3 receptor [4] it was 0.0676 µM. The EC50 on Histamine H4 receptor [2] is 3.98 µM; at Histamine H3 receptor [3], 0.049 µM. For the same compound, the Intrinsic activity at Histamine H4 receptor [5] was 0.64.
For `c1nc(CCC2CCCNC2)c[nH]1` (centres undefined) the same measures were 0.324 µM, 0.182 µM, 2.04 µM, 0.513 µM and 0.48.
With `N[C@H]1C[C@@H]1c1c[nH]cn1` [VUF-5297], the figures for the Ki at Histamine H4 receptor [1] and on Histamine H3 receptor [4] were 1.1 µM and 0.00933 µM, respectively. The EC50 is 7.08 µM at Histamine H4 receptor [2] and 0.00589 µM on Histamine H3 receptor [3]. Moreover, the Intrinsic activity at Histamine H4 receptor [5] was found to be 0.61.
For `c1nc(CC2CCNC2)c[nH]1` (centres undefined) the same measures were 0.0513 µM, 0.00363 µM, 0.741 µM, 0.00132 µM and 0.83.
With `C[C@@H](N)Cc1c[nH]cn1`, on Histamine H4 receptor [2], a half-maximal effect (EC50) was put at 1.12 µM. Besides, on Histamine H4 receptor [5], the Intrinsic activity amounted to 1.04.
Consider `NCCCc1c[nH]cn1` [HOMOHISTAMINE], for which the EC50 is 0.214 µM at Histamine H4 receptor [2] and 0.0427 µM at Histamine H3 receptor [3]. This compound registered an Intrinsic activity on Histamine H4 receptor [5] of 0.82. At Histamine H3 receptor [4], this compound had a Ki of 0.049 µM.
In turn, `O=C(c1c[nH]cn1)C1CCNCC1` gave a Ki at Histamine H4 receptor [1] of 479 µM. Moreover, the EC50 is > 10 µM on Histamine H4 receptor [2] and 2.75 µM on Histamine H3 receptor [3].
Take `c1nc(C[C@H]2CCNC2)c[nH]1`: the Ki at Histamine H4 receptor [1] was 0.0372 µM; at Histamine H3 receptor [4], 0.00525 µM. In addition, the EC50 on Histamine H4 receptor [2] was 0.417 µM; at Histamine H3 receptor [3], 0.00209 µM. For the same compound, the Intrinsic activity on Histamine H4 receptor [5] was 0.85.
Consider `N[C@@H]1C[C@H]1c1cnc[nH]1` [VUF-5296], for which the Ki was 3.8 µM at Histamine H4 receptor [1] and 0.0676 µM at Histamine H3 receptor [4]. Moreover, the EC50 on Histamine H4 receptor [2] was > 10 µM; on Histamine H3 receptor [3], 0.0575 µM.
For `C1=C(c2c[nH]cn2)CCNC1` the same measures were 263 µM, 4.27 µM, > 10 µM and 1.51 µM.
`NCCCCCc1c[nH]cn1` [IMPENTAMINE] had a Ki on Histamine H4 receptor [1] of 0.372 µM. Besides, the concentration for a half-maximal effect (EC50) at Histamine H4 receptor [2] was > 10 µM; at Histamine H3 receptor [3] it was 0.00234 µM.
For the compound `c1nc(CCCC2CCCCN2)c[nH]1` (centres undefined), the Ki was 0.575 µM at Histamine H4 receptor [1] and 0.0933 µM at Histamine H3 receptor [4]. The EC50 on Histamine H4 receptor [2] is > 10 µM; on Histamine H3 receptor [3] it was 0.324 µM.
For the compound `c1ncc(CCCC2CCNCC2)[nH]1`, the Ki is 0.617 µM on Histamine H4 receptor [1] and 0.00447 µM on Histamine H3 receptor [4]. Also, the EC50 is > 10 µM at Histamine H4 receptor [2] and 0.00832 µM at Histamine H3 receptor [3].
As to `c1nc(C2CCNCC2)c[nH]1`, the inhibitory constant (Ki) at Histamine H4 receptor [1] is 2.19 µM; at Histamine H3 receptor [4], 0.871 µM. The figures for the EC50 at Histamine H4 receptor [2] and at Histamine H3 receptor [3] were > 10 µM and 1.82 µM, respectively.

A word on the Ki: it is a measure of affinity in units of concentration, obtained from inhibition or displacement. Higher therefore signals a looser hold on the target. In general, EC50 refers to the concentration at which the effect is half-maximal. The low end stands for higher potency in that assay, the high end for lower potency in that assay.

Values taken from ChEMBL document CHEMBL1144885 (J Med Chem, 2003).
